Test results published in ChEMBL document CHEMBL1138981, “Synthesis and SAR of 1,2-trans-(1-hydroxy-3-phenylprop-1-yl)cyclopentane carboxamide derivatives, a new class of sodium channel blockers” (Bioorg Med Chem Lett, 2006).
pIC50: −log10 of the molar value.

Columns and labels:
[1] = biological target: Sodium channel protein type 9 subunit alpha (Homo sapiens, UniProt Q15858); assay: Inhibition of peripheral nerve sodium channel NaV1.7
hERG (KCNH2) [2] = biological target: T1, hERG (KCNH2) (Homo sapiens, UniProt Q12809); assay: (§1) Displacement of [35S]-labeled MK499 from hERG at 10 uM; details: probe [35S]-MK499
T1 sequence (Q12809 whole entry): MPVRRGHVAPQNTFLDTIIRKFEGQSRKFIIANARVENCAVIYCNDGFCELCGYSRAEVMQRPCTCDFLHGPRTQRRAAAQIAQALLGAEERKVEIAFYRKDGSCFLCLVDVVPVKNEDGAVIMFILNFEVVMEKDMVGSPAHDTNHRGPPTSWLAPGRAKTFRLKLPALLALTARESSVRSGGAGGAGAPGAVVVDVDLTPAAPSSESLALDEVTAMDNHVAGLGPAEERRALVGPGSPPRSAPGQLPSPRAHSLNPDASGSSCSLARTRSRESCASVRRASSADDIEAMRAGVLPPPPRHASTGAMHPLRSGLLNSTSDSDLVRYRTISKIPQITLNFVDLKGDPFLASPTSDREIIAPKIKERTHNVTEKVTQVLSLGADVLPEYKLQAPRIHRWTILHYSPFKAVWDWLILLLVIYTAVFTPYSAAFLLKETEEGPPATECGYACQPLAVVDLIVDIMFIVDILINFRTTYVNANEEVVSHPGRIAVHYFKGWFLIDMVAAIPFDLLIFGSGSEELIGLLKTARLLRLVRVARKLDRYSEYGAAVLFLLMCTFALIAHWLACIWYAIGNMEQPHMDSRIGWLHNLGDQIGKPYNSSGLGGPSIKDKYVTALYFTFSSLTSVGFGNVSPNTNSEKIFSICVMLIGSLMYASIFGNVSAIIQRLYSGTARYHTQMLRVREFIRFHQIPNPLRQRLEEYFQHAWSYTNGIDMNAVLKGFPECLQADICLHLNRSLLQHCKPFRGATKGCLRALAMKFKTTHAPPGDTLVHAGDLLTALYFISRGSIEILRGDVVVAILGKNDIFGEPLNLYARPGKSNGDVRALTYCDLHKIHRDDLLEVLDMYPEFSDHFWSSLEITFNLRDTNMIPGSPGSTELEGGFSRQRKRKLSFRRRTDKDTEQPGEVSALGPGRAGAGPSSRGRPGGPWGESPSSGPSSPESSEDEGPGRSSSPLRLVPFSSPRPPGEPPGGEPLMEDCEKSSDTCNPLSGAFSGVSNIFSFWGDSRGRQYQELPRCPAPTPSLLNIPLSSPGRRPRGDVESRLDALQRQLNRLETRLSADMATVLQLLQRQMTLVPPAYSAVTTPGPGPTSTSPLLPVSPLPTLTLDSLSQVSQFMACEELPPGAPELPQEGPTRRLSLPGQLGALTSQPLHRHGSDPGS

[3] = (§2) Stability in human liver microsome after 1 hr; format: ADME, microsomes; details: liver microsomes, read-out: Stability
[4] = (§3) Oral bioavailability in rat; format: ADME, organism-based; details: in vivo
[5] = Plasma clearance in rat at 1 mg/kg, iv; format: ADME, organism-based; parameters: dose 1 mg/kg, route intravenous
[6] = (§4) Half life in rat at 1 mg/kg, iv; format: ADME, organism-based; parameters: dose 1 mg/kg, route intravenous; details: in vivo
[7] = Cmax in rat at 2 mg/kg, po; format: ADME, organism-based; parameters: dose 2 mg/kg, route oral; details: in vivo
Rattus norvegicus [8] = assay: AUC in rat at 2 mg/kg, po; format: ADME, organism-based, Plasma; parameters: dose 2 mg/kg, route oral; details: in vivo
Rattus norvegicus [9] = assay: Anti-allodynic efficacy in rat chronic pain model at 3 mg/kg, po; format: ADME, organism-based; parameters: dose 3 mg/kg, route oral; details: in vivo
Method in brief: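 Chronic inflammatory pain induced in rats by intradermal injection of complete Freund's adjuvant (CFA). The read-out was reversal of CFA-induced allodynia after oral dosing.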

hERG (KCNH2) [10] = biological target: T1, hERG (KCNH2); assay: Displacement of [35S]-labeled MK499 from hERG at 1 uM; details: probe [35S]-MK499
[11] = biological target: Voltage-gated inwardly rectifying potassium channel KCNH2 (Homo sapiens, UniProt Q12809); assay: as §1; details: 10 µM
Sequence of Voltage-gated inwardly rectifying potassium channel KCNH2 (Q12809 whole entry): as above

Liver microsomes = assay: as §2; format: ADME; details: microsomes, 1 h
Rattus norvegicus [12] = assay: as §3; format: ADME, organism-based; details: in vivo
Rattus norvegicus [13] = assay: as §4; format: ADME, organism-based; parameters: dose 1 mg/kg, route intravenous; details: in vivo
[14] = (§5) Cmax in rat at 3 mg/kg, po; format: ADME, organism-based; parameters: dose 3 mg/kg, route oral; details: in vivo
Rattus norvegicus [15] = assay: AUC in rat at 3 mg/kg, po; format: ADME, organism-based, Plasma; parameters: dose 3 mg/kg, route oral; details: in vivo
Rattus norvegicus [16] = assay: as §5; format: ADME, organism-based; parameters: dose 3 mg/kg, route oral; details: in vivo

Sequence of Sodium channel protein type 9 subunit alpha (Q15858 whole entry): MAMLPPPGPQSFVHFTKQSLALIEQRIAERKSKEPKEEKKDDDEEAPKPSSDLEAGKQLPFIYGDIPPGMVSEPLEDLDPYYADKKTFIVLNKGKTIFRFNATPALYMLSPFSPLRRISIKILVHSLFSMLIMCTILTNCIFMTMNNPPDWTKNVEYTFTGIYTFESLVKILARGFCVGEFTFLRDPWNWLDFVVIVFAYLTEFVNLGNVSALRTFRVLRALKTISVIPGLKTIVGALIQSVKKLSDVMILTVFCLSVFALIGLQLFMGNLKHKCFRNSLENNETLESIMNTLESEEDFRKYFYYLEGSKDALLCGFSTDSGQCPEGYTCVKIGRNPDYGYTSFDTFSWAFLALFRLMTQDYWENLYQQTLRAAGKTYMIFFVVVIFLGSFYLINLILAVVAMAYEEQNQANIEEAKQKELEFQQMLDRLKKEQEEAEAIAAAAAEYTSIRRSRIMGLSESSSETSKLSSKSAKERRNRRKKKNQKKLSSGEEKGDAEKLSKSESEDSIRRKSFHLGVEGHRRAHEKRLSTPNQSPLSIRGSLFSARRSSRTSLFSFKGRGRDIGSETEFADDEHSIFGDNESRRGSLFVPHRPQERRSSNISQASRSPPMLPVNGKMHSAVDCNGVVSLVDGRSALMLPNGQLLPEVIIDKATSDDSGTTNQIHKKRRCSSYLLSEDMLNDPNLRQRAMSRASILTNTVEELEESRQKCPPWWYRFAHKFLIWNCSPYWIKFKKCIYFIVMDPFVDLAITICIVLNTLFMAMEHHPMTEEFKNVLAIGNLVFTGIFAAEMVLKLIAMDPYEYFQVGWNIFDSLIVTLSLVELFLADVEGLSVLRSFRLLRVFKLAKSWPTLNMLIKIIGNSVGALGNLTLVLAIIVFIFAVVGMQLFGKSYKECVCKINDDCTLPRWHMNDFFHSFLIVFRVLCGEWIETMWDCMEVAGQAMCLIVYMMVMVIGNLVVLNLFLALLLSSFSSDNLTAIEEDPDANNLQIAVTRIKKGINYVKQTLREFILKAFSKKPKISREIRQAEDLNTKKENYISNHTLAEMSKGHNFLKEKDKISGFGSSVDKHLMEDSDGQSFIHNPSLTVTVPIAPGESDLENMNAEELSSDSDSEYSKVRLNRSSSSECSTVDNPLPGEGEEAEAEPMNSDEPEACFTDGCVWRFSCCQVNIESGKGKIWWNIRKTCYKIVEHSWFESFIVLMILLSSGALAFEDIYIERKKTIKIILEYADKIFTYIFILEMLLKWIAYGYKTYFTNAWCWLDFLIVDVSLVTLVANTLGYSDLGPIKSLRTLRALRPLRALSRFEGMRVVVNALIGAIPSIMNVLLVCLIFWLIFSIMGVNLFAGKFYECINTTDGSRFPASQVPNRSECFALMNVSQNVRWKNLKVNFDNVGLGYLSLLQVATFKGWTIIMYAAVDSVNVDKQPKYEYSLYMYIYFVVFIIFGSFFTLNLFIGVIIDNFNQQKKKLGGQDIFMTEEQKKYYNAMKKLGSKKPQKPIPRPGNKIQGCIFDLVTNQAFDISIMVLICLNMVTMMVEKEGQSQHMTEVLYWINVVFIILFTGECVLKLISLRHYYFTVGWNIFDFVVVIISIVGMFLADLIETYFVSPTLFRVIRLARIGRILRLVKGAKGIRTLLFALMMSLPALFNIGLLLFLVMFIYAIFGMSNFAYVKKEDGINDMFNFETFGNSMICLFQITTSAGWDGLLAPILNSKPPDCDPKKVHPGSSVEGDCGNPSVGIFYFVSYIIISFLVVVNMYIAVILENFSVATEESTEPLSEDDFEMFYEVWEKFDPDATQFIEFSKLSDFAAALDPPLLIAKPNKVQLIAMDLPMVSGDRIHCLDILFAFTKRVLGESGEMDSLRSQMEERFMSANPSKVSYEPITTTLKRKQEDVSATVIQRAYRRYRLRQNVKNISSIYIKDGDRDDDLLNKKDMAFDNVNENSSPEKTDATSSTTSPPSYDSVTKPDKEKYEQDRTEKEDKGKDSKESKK

| Compound | pIC50 [1] | inhibition at 10 µM (hERG (KCNH2) [2]) | also measured |
| --- | --- | --- | --- |
| O=S(=O)(NC[C@@H]1CCC[C@H]1C(O)CCc1ccccc1)c1cc(Cl)cc(Cl)c1 (relative stereo) | < 5.52 | 90% |  |
| O=C(NCc1ccccc1C(F)(F)F)[C@@H]1CCC[C@H]1C(O)CCc1cccc(OC(F)(F)F)c1 (relative stereo) | 6.36 | 78% |  |
| O=C(NCc1ccccc1)[C@@H]1CCC[C@H]1C(O)CCc1cccc(OC(F)(F)F)c1 (relative stereo) | 6.64 | 89% |  |
| O=C(NCc1cc(Cl)cc(Cl)c1)[C@@H]1CCC[C@H]1C(O)CCc1ccc(OC(F)(F)F)cc1 (relative stereo) | 6.06 | 93% |  |
| CN(Cc1ccccc1)C(=O)[C@@H]1CCC[C@H]1C(=O)NCc1ccc(OC(F)(F)F)cc1 (relative stereo) | 5.83 |  |  |
| O=S(=O)(NC[C@@H]1CCC[C@H]1C(O)CCc1ccccc1)c1ccc(OC(F)(F)F)cc1 (relative stereo) | 6.20 | 90% |  |
| O=C(NCc1ccccc1)[C@@H]1CCC[C@H]1C(O)CCc1ccccc1 (relative stereo) | < 5.52 |  |  |
| O=C(NCc1ccccc1)[C@@H]1CCC[C@H]1C(O)CCc1ccccc1OC(F)(F)F (relative stereo) | 6.49 | 92% |  |
| CN(Cc1ccc(-c2ccccc2S(N)(=O)=O)cc1)C(=O)[C@@H]1CCC[C@H]1C(=O)NCc1ccc(OC(F)(F)F)cc1 (relative stereo) | 6.54 | 54% | remaining at 1 h [3]: 4%; bioavailability [4]: 44%; clearance [5]: 14 mL/min/kg; half-life [6]: 1 h; Cmax [7]: 1000 nM; AUC (Rattus norvegicus [8]): 1.8 µM·h; Efficacy (Rattus norvegicus [9]): 43% |
| OC(CCc1ccccc1)[C@@H]1CCC[C@H]1OCCc1ccc(OC(F)(F)F)cc1 (relative stereo) | < 5.52 | 70% |  |
| OC(CCc1ccccc1)[C@@H]1CCC[C@H]1OCCc1cc(Cl)cc(Cl)c1 (relative stereo) | < 5.52 | 40% |  |
| O=C(NC[C@@H]1CCC[C@H]1C(O)CCc1ccccc1)c1cc(Cl)cc(Cl)c1 (relative stereo) | < 5.52 | 79% |  |
| COc1ccc(CCC(O)[C@@H]2CCC[C@H]2C(=O)NCc2cc(Cl)cc(Cl)c2)cc1 (relative stereo) | 5.92 | 70% |  |
| O=C(NC[C@@H]1CCC[C@H]1C(O)CCc1ccccc1)c1ccc(OC(F)(F)F)cc1 (relative stereo) | 6.48 | 84% | inhibition at 1 µM (hERG (KCNH2) [10]): 45% |
| O=C(NCc1cc(Cl)cc(Cl)c1)[C@@H]1CCC[C@H]1C(O)CCc1ccccc1OC(F)(F)F (relative stereo) | 5.94 | 73% |  |
| O=C(NCc1cc(Cl)cc(Cl)c1)[C@@H]1CCC[C@H]1C(O)CCc1cccc(OC(F)(F)F)c1 (relative stereo) | 6.36 | 87% |  |
| O=C(NCc1cc(Cl)cc(Cl)c1)[C@@H]1CCC[C@H]1C(O)CCc1ccccc1 (relative stereo) | 6.01 | 91% |  |
| CS(=O)(=O)c1ccc(CCC(O)[C@@H]2CCC[C@H]2C(=O)NCc2ccc(OC(F)(F)F)cc2)cc1 (relative stereo) | < 5.52 |  |  |
| OC(CCc1ccccc1)[C@@H]1CCC[C@H]1COCc1cc(Cl)cc(Cl)c1 (relative stereo) | 5.95 | 59% |  |
| OC(CCc1ccccc1)[C@@H]1CCC[C@H]1COCc1ccc(OC(F)(F)F)cc1 (relative stereo) | 6.09 | 65% |  |
| O=C(NCc1ccccc1)[C@@H]1CCC[C@H]1C(O)CCc1ccc(OC(F)(F)F)cc1 (stereo in doubt; 13) | 6.19 |  | Inhibition [11]: 52%; Stability (Liver microsomes): 13%; F (Rattus norvegicus [12]): 40%; T1/2 (Rattus norvegicus [13]): 1.6 h; Cmax [14]: 1900 nM; AUC (Rattus norvegicus [15]): 5.3 µM·h; Efficacy (Rattus norvegicus [9]): 25% |
| O=C(NCc1ccccc1)[C@@H]1CCC[C@H]1C(O)CCc1ccc(OC(F)(F)F)cc1 (stereo in doubt; 13A) | 6.28 |  | Inhibition [11]: 68% |
| O=C(NCc1ccccc1)[C@@H]1CCC[C@H]1C(O)CCc1ccc(OC(F)(F)F)cc1 (stereo in doubt; 13B) | 6.44 | 60% | Stability (Liver microsomes): 49%; F (Rattus norvegicus [12]): 65%; clearance [5]: 9 mL/min/kg; half-life [6]: 1.6 h; Cmax (Rattus norvegicus [16]): 2300 nM; AUC (Rattus norvegicus [15]): 9 µM·h; Efficacy (Rattus norvegicus [9]): 31% |
